Experimental data taken from ChEMBL document CHEMBL3351726 (J Med Chem, 2014).
pIC50: −log10 of the molar value. Residues, ends and D or L forms follow the SMILES beside them.

Assays:
[1] = Retention time of the compound measured over 15 mins at flow rate of 1 mL/min by HPLC
[2] = molecular target: Sodium channel protein type 9 subunit alpha (Homo sapiens, UniProt Q15858); assay: Inhibition of human Nav1.7 expressed in HEK-293 cells at -130 to -110 mV holding potential by whole-cell voltage clamp analysis; type: cell-based, HEK293
Sodium channel protein type 9 subunit alpha, sequence (Q15858 whole entry): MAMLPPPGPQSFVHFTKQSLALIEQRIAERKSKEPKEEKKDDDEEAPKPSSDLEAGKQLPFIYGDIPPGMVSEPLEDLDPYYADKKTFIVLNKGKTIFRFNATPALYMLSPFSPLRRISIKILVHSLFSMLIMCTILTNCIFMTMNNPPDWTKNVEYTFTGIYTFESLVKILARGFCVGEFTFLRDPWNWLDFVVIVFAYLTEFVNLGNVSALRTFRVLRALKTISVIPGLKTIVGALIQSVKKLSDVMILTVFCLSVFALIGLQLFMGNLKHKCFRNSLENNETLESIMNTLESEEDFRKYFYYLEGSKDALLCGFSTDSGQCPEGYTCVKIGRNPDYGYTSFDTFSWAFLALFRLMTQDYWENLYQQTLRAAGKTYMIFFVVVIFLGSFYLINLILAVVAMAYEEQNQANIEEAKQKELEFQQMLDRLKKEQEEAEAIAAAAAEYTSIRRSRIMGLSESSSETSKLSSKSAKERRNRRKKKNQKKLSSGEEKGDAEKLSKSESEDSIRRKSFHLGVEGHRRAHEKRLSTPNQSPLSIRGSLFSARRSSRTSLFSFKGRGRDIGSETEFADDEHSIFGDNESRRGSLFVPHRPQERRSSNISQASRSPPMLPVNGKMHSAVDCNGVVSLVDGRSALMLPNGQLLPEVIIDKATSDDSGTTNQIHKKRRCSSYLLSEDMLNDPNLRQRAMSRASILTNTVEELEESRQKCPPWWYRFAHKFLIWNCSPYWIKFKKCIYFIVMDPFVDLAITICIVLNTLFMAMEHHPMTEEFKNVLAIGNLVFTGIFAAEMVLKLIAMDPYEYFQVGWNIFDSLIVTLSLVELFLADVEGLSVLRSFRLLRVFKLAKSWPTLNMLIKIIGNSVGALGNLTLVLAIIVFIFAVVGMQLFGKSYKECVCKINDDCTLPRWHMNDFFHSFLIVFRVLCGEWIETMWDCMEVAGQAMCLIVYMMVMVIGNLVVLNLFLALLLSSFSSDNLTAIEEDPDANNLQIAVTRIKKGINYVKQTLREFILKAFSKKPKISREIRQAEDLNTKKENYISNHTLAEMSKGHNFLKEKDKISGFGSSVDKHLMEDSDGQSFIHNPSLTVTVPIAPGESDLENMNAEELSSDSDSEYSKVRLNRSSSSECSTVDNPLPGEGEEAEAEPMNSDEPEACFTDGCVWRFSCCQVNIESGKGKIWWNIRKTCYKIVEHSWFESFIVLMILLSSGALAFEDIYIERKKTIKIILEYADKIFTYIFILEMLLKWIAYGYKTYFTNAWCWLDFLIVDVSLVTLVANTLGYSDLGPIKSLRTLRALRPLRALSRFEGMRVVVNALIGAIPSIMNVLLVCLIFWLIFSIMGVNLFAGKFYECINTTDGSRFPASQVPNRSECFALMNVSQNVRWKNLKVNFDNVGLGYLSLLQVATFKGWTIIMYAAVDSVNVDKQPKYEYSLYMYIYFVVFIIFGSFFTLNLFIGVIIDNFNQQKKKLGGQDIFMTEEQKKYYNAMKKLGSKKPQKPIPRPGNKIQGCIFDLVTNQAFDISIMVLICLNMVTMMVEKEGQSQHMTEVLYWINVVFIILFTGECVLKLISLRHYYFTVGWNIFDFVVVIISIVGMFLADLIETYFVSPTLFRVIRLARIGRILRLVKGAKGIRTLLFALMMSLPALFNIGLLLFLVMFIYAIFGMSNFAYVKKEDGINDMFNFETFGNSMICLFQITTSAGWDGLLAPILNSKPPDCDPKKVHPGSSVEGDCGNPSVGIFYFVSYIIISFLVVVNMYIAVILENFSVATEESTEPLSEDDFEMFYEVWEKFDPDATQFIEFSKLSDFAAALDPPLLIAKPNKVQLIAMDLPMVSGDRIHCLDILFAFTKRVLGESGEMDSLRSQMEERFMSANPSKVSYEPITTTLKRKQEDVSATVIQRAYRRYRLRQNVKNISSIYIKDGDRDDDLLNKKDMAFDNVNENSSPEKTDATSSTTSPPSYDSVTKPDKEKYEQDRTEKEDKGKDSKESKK

[3] = Retention time of the compound measured over 30 mins at flow rate of 1 mL/min by HPLC; type: physicochemical; settings: 0.5 h
How it was run: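 Reversed-phase analytical HPLC or LC−MS on a SymmetryShield RP18 column (5 μm, 4.6 × 150 mm). Gradient 10−60% B over 30 min at 1 mL/min; A = 0.1% TFA in water, B = 0.1% TFA in acetonitrile.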

HEK293 = assay: Selectivity ratio of IC50 for rat Nav1.2 expressed in HEK-293 cells to IC50 for human Nav1.7 expressed in HEK-293 cells; type: cell-based

Structure (SMILES)	Retention_time [1]	pIC50 [2]	Retention_time [3]	Ratio IC50 (HEK293)
CSCC[C@@H]1NC(=O)[C@H](Cc2c[nH]c3ccccc23)NC(=O)[C@H](CCCCN)NC(=O)[C@H](CCC(N)=O)NC(=O)[C@@H](NC(=O)[C@@H](N)Cc2ccc(O)cc2)CSSC[C@@H]2NC(=O)[C@@H]3CSSC[C@@H](C(=O)N[C@@H](CCCCN)C(=O)N[C@@H](CCCCN)C(=O)N[C@@H](CCCCN)C(=O)N[C@@H](CC(C)C)C(=O)N[C@@H](Cc4c[nH]c5ccccc45)C(=O)O)NC(=O)[C@H](Cc4c[nH]c5ccccc45)NC(=O)[C@H](CC(C)C)NC(=O)[C@H](CCC(=O)O)NC(=O)[C@H](CSSC[C@H](NC(=O)[C@H]([C@@H](C)O)NC(=O)[C@H](Cc4c[nH]c5ccccc45)NC1=O)C(=O)N[C@@H](CC(=O)O)C(=O)N[C@@H](CO)C(=O)N[C@@H](CCC(=O)O)C(=O)N[C@@H](CCCNC(=N)N)C(=O)N[C@@H](CCCCN)C(=O)N3)NC(=O)[C@H](C(C)C)NC(=O)[C@H](Cc1ccc(O)cc1)NC(=O)CNC(=O)[C@H](CCC(=O)O)NC2=O	9.09 min	< 5.52	14.36 min	
CSCC[C@@H]1NC(=O)[C@H](Cc2c[nH]c3ccccc23)NC(=O)[C@H](CCCCN)NC(=O)[C@H](CCC(N)=O)NC(=O)[C@@H](NC(=O)[C@@H](N)Cc2ccc(O)cc2)CSSC[C@@H]2NC(=O)[C@@H]3CSSC[C@@H](C(=O)N[C@@H](CCCCN)C(=O)N[C@@H](CCCCN)C(=O)N[C@@H](CCCCN)C(=O)N[C@@H](CC(C)C)C(=O)N[C@@H](Cc4c[nH]c5ccccc45)C(=O)O)NC(=O)[C@H](Cc4c[nH]c5ccccc45)NC(=O)[C@H](CC(C)C)NC(=O)[C@H](CCCNC(=N)N)NC(=O)[C@H](CSSC[C@H](NC(=O)[C@H]([C@@H](C)O)NC(=O)[C@H](Cc4c[nH]c5ccccc45)NC1=O)C(=O)N[C@@H](CC(=O)O)C(=O)N[C@@H](CCC(=O)O)C(=O)N[C@@H](CCC(=O)O)C(=O)N[C@@H](CCCNC(=N)N)C(=O)N[C@@H](CCCCN)C(=O)N3)NC(=O)[C@H](C(C)C)NC(=O)[C@H](CC(C)C)NC(=O)CNC(=O)[C@H](CCC(=O)O)NC2=O (HELM PEPTIDE1{Y.C.Q.K.W.M.W.T.C.D.E.E.R.K.C.C.E.G.L.V.C.R.L.W.C.K.K.K.L.W}$PEPTIDE1,PEPTIDE1,2:R3-16:R3|PEPTIDE1,PEPTIDE1,9:R3-21:R3|PEPTIDE1,PEPTIDE1,15:R3-25:R3$$$V2.0)	8.66 min	6.53	14.78 min	
[H][C@]12CSSC[C@@H](C(=O)N[C@@H](CCCCN)C(=O)N[C@@H](CCCCN)C(=O)N[C@@H](CCCCN)C(=O)N[C@@H](CC(C)C)C(=O)N[C@@H](Cc3c[nH]c4ccccc34)C(=O)O)NC(=O)[C@H](Cc3c[nH]c4ccccc34)NC(=O)[C@H](CC(C)C)NC(=O)[C@H](CCCNC(=N)N)NC(=O)[C@]3([H])CSSC[C@]([H])(NC(=O)[C@]([H])([C@@H](C)O)NC(=O)[C@H](Cc4c[nH]c5ccccc45)NC(=O)[C@H](CCSC)NC(=O)[C@H](Cc4c[nH]c5ccccc45)NC(=O)[C@H](CCCCN)NC(=O)[C@H](CCC(N)=O)NC(=O)[C@@H](NC(=O)[C@@H](N)Cc4ccc(O)cc4)CSSC[C@]([H])(NC1=O)C(=O)N[C@@H](CCC(=O)O)C(=O)NCC(=O)N[C@@H](CC(C)C)C(=O)N[C@@H](C(C)C)C(=O)N3)C(=O)N[C@@H](CC(=O)O)C(=O)N[C@@H](CO)C(=O)N[C@@H](C)C(=O)N[C@@H](CCCNC(=N)N)C(=O)N[C@@H](CCCCN)C(=O)N2 (HELM PEPTIDE1{Y.C.Q.K.W.M.W.T.C.D.S.A.R.K.C.C.E.G.L.V.C.R.L.W.C.K.K.K.L.W}$PEPTIDE1,PEPTIDE1,2:R3-16:R3|PEPTIDE1,PEPTIDE1,9:R3-21:R3|PEPTIDE1,PEPTIDE1,15:R3-25:R3$$$V2.0)	9.86 min		16.59 min	24
CC[C@H](C)[C@H](NC(=O)[C@](C)(CC(C)C)NC(=O)[C@H](CCCCN)NC(=O)[C@H](CCCCN)NC(=O)[C@H](CCCCN)NC(=O)[C@@H]1CSSC[C@@H]2NC(=O)[C@H](CCCCN)NC(=O)[C@H](CCCNC(=N)N)NC(=O)[C@H](C)NC(=O)[C@H](CO)NC(=O)[C@H](CC(=O)O)NC(=O)[C@@H]3CSSC[C@H](NC(=O)[C@H](C(C)C)NC(=O)[C@H](CC(C)C)NC(=O)CNC(=O)[C@H](CCC(=O)O)NC(=O)[C@H](CSSC[C@H](NC(=O)[C@@H](N)Cc4ccc(O)cc4)C(=O)N[C@@H](CCC(N)=O)C(=O)N[C@@H](CCCCN)C(=O)N[C@@H](Cc4c[nH]c5ccccc45)C(=O)N[C@@H](CCSC)C(=O)N[C@@H](Cc4c[nH]c5ccccc45)C(=O)N[C@@H]([C@@H](C)O)C(=O)N3)NC2=O)C(=O)N[C@@H](CCCNC(=N)N)C(=O)N[C@@H](CC(C)C)C(=O)N[C@@H](Cc2c[nH]c3ccccc23)C(=O)N1)C(=O)O (HELM PEPTIDE1{Y.C.Q.K.W.M.W.T.C.D.S.A.R.K.C.C.E.G.L.V.C.R.L.W.C.K.K.K.[CC(C)C[C@](C)(N[*:1])C(=O)[*:2]].I}$PEPTIDE1,PEPTIDE1,2:R3-16:R3|PEPTIDE1,PEPTIDE1,9:R3-21:R3|PEPTIDE1,PEPTIDE1,15:R3-25:R3$$$V2.0)	9.03 min		14.87 min	34.2
[H][C@]12CSSC[C@@H](C(=O)N[C@@H](CCCCN)C(=O)N[C@@H](CCCCN)C(=O)N[C@@H](CCCCN)C(=O)N[C@@](C)(CC(C)C)C(=O)N[C@@H](Cc3c[nH]c4ccccc34)C(=O)O)NC(=O)[C@H](Cc3c[nH]c4ccccc34)NC(=O)[C@H](CC(C)C)NC(=O)[C@H](CCCNC(=N)N)NC(=O)[C@]3([H])CSSC[C@]([H])(NC(=O)[C@]([H])([C@@H](C)O)NC(=O)[C@H](Cc4c[nH]c5ccccc45)NC(=O)[C@H](CCSC)NC(=O)[C@H](Cc4c[nH]c5ccccc45)NC(=O)[C@H](CCCCN)NC(=O)[C@H](CCC(N)=O)NC(=O)[C@@H](NC(=O)[C@@H](N)Cc4ccc(O)cc4)CSSC[C@]([H])(NC1=O)C(=O)N[C@@H](CCC(=O)O)C(=O)NCC(=O)N[C@@H](CC(C)C)C(=O)N[C@@H](C(C)C)C(=O)N3)C(=O)N[C@@H](CC(=O)O)C(=O)N[C@@H](CO)C(=O)N[C@@H](C)C(=O)N[C@@H](CCCNC(=N)N)C(=O)N[C@@H](CCCCN)C(=O)N2 (HELM PEPTIDE1{Y.C.Q.K.W.M.W.T.C.D.S.A.R.K.C.C.E.G.L.V.C.R.L.W.C.K.K.K.[CC(C)C[C@](C)(N[*:1])C(=O)[*:2]].W}$PEPTIDE1,PEPTIDE1,2:R3-16:R3|PEPTIDE1,PEPTIDE1,9:R3-21:R3|PEPTIDE1,PEPTIDE1,15:R3-25:R3$$$V2.0)	9.28 min		15.29 min	3.5
[H][C@]12CSSC[C@@H](C(=O)N[C@@H](CCCCN)C(=O)N[C@@H](CCCCN)C(=O)N[C@@H](CCCCN)C(=O)N(C)[C@@H](CC(C)C)C(=O)N[C@H](C(=O)O)[C@@H](C)CC)NC(=O)[C@H](Cc3c[nH]c4ccccc34)NC(=O)[C@H](CC(C)C)NC(=O)[C@H](CCCNC(=N)N)NC(=O)[C@]3([H])CSSC[C@]([H])(NC(=O)[C@]([H])([C@@H](C)O)NC(=O)[C@H](Cc4c[nH]c5ccccc45)NC(=O)[C@H](CCSC)NC(=O)[C@H](Cc4c[nH]c5ccccc45)NC(=O)[C@H](CCCCN)NC(=O)[C@H](CCC(N)=O)NC(=O)[C@@H](NC(=O)[C@@H](N)Cc4ccc(O)cc4)CSSC[C@]([H])(NC1=O)C(=O)N[C@@H](CCC(=O)O)C(=O)NCC(=O)N[C@@H](CC(C)C)C(=O)N[C@@H](C(C)C)C(=O)N3)C(=O)N[C@@H](CC(=O)O)C(=O)N[C@@H](CO)C(=O)N[C@@H](C)C(=O)N[C@@H](CCCNC(=N)N)C(=O)N[C@@H](CCCCN)C(=O)N2 (HELM PEPTIDE1{Y.C.Q.K.W.M.W.T.C.D.S.A.R.K.C.C.E.G.L.V.C.R.L.W.C.K.K.K.[meL].I}$PEPTIDE1,PEPTIDE1,2:R3-16:R3|PEPTIDE1,PEPTIDE1,9:R3-21:R3|PEPTIDE1,PEPTIDE1,15:R3-25:R3$$$V2.0)	8.79 min		14.4 min	2.8
CSCC[C@@H]1NC(=O)[C@H](Cc2c[nH]c3ccccc23)NC(=O)[C@H](CCCCN)NC(=O)[C@H](CCC(N)=O)NC(=O)[C@@H](NC(=O)[C@@H](N)Cc2ccc(O)cc2)CSSC[C@@H]2NC(=O)[C@@H]3CSSC[C@@H](C(=O)N[C@@H](CCCCN)C(=O)N[C@@H](CCCCN)C(=O)N[C@@H](CCCCN)C(=O)N(C)[C@@H](CC(C)C)C(=O)N[C@@H](Cc4c[nH]c5ccccc45)C(=O)O)NC(=O)[C@H](Cc4c[nH]c5ccccc45)NC(=O)[C@H](CC(C)C)NC(=O)[C@H](CCCNC(=N)N)NC(=O)[C@H](CSSC[C@H](NC(=O)[C@H]([C@@H](C)O)NC(=O)[C@H](Cc4c[nH]c5ccccc45)NC1=O)C(=O)N[C@@H](CC(=O)O)C(=O)N[C@@H](CO)C(=O)N[C@@H](C)C(=O)N[C@@H](CCCNC(=N)N)C(=O)N[C@@H](CCCCN)C(=O)N3)NC(=O)[C@H](C(C)C)NC(=O)[C@H](CC(C)C)NC(=O)CNC(=O)[C@H](CCC(=O)O)NC2=O (HELM PEPTIDE1{Y.C.Q.K.W.M.W.T.C.D.S.A.R.K.C.C.E.G.L.V.C.R.L.W.C.K.K.K.[meL].W}$PEPTIDE1,PEPTIDE1,2:R3-16:R3|PEPTIDE1,PEPTIDE1,9:R3-21:R3|PEPTIDE1,PEPTIDE1,15:R3-25:R3$$$V2.0)	9.04 min		15.1 min	2.8
